According to ChEMBL document CHEMBL1124266, “Stereoelectronic factors influencing the biological activity and DNA interaction of synthetic antitumor agents modeled on CC-1065” (J Med Chem, 1988):
Activity calls are given as the source filed them. The calls are words filed in the database; no cut-off is given here.

Experiments:
[1] = system: L1210; assay: In vitro concentration required to inhibit 50% growth of murine L1210 leukemia cells; assay type: functional; settings: Mus musculus, read-out: ID50 (the source's name)
Method in brief: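 Mouse L1210 leukemia cells in RPMI 1634 with 5% fetal calf serum, 0.075% sodium bicarbonate, penicillin 0.1 mg/mL and streptomycin 50 μg/mL. Drug aliquots added to tubes, then cells at approximately 5 × 10³ cells/mL. Incubation 37 °C for 3 days; cell number by Coulter counter. ID₅₀ = nM concentration giving 50% growth inhibition.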

[2] = Lipophilic/hydrophilic partitioning (RP-TLC); assay type: ADME; settings: 2:1 DMF-saline
Method in brief: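 Reverse-phase TLC developed in 2:1 DMF–saline (0.9% NaCl). Plates scanned at 350 nm. R_f values averaged from two to four determinations.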

[3] = system: Nucleic Acid; assay: Induced circular dichroism (ICD), expressed as molar ellipticity, in the presence of calf-thymus DNA; assay type: functional; settings: Bos taurus
Method in brief: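 Drug stock (1–4 mg/mL in DMA, DMF or DMSO) injected into calf-thymus DNA (11 × 10⁻⁵ M) in 0.01 M phosphate buffer pH 7.2. Final drug 0.85 × 10⁻⁵ M, base-to-drug ratio 13. Stood 24 h at room temperature before CD spectrum. Value is molar ellipticity at long-wavelength maximum, ca. 350 nm.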

[4] = system: P388; assay: In vivo % increase in life span of treated animals (OD) over that of control mice bearing tumor, determined against P388 leukemia cells; assay type: functional, Mus musculus
Method in brief: (§1)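 Male BDF1 mice inoculated ip with 10⁶ P388 cells (tumor passaged in DBA/2 females) on day 0. Drug ip on days 1, 5, 9 in 2% DMA, 10% Emulphor 620-P, water. Six mice per group. %ILS = (median death day treated / median death day untreated control − 1) × 100, at optimum dose. 30-day survivors counted as cured.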

[5] = system: P388; assay: In vivo optimum dose given on days 1, 5, and 9 to mice implanted intraperitoneally with P388 leukemia cells; assay type: functional, Mus musculus
Method in brief: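 P388 cells (10⁶/mouse) implanted ip into male BDF1 mice on day 0. Dosing ip on days 1, 5 and 9 in 2% DMA/10% Emulphor 620-P/water vehicle. Six mice per group. Optimum dose given in mg/kg per day, judged by increase in median life span.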

[6] = system: P388; assay: In vivo % increase in life span of treated animals (OD) over that of control mice bearing tumor, determined against P388 leukemia cells; NA=no activity(<20% ILS); assay type: functional, organism-based; settings: Mus musculus
Method in brief: (§2)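 P388 leukemia kept by serial passage in female DBA/2 mice. Male BDF1 mice were given 10^6 cells ip on day 0. Drug was given ip on days 1, 5 and 9 in 2% DMA/10% Emulphor 620-P/water, with six mice per group. Optimum dose was in mg/kg per day. %ILS came from the median day of death versus untreated tumor-bearing controls. Mice alive at 30 days were counted as cured.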

[7] = Pseudo-first order rate constant at pH 3 followed spectrophotometrically; assay type: ADME
Method in brief: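 Acid-catalyzed cyclopropyl ring opening in methanolic buffer at pH 3, tracked by loss of the 344–370 nm absorption band. Residual long-wavelength absorbance at 2 weeks subtracted. Rate from ln(A/A₀) vs time, linear for at least 2 half-lives. Drug 20–120 µM.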

[8] = system: Mus musculus; assay: In vivo % increase in life span of treated animals (OD) over that of control mice bearing P388 leukemia; assay type: functional; method in brief: as §1
[9] = system: Mus musculus; assay: In vivo optimum dose (OD), given on days 1, 5, and 9 to mice bearing P388 leukemia; assay type: functional; method in brief: as §2
[10] = Pseudo-first order rate constant at pH 3 followed spectrophotometrically; Stable; assay type: ADME

SMILES	IC50 [1] [nM]	Rf [2]	ICD [3]	ILS [4] [%]	OD [5] [mg/kg/day]	ILS [6]	k [7]	ILS [8] [%]	OD [9] [mg/kg/day]	k [10]
Cc1c[nH]c2c1C13CC1CN(S(=O)(=O)c1ccccc1)C3=CC2=O (stereo unspecified)	900	0.58	–	–	–	–	–	–	–	–
Cc1c[nH]c2c1C13CC1CN(C(=O)c1ccc[nH]1)C3=CC2=O (stereo unspecified)	2	0.7	0.01	71	1	–	–	–	–	–
CC1=C(C(=O)N2CC3CC34C2=CC(=O)c2[nH]cc(C)c24)Cc2ccccc21 (stereo unspecified)	30	0.39	0.004	–	17	inactive	–	–	–	–
Cc1c[nH]c2c1C13CC1CN(C(=O)c1cc4cc(NC(=O)c5cc6cc(NC(=O)c7ccccc7)ccc6[nH]5)ccc4[nH]1)C3=CC2=O (stereo unspecified)	0.01	0.3	0.033	77	0.1	–	–	–	–	–
Cc1c[nH]c2c1C13CC1CN(C(=O)c1cc4ccccc4n1C)C3=CC2=O (stereo unspecified)	10	–	0.003	–	–	–	1e-05	44	8	–
CCCCCC(=O)N1CC2CC23C1=CC(=O)c1[nH]cc(C)c13 (stereo unspecified)	3	0.35	0	100	2	–	8e-06	–	–	–
COc1ccc2[nH]c(C(=O)N3CC4CC45C3=CC(=O)c3[nH]cc(C)c35)cc2c1 (stereo unspecified)	0.01	0.47	0.022	95	0.05	–	1e-05	–	–	–
CCCCCCCCCC(=O)N1CC2CC23C1=CC(=O)c1[nH]cc(C)c13 (stereo unspecified)	100	0.07	0	–	40	inactive	–	–	–	–
CC(=O)N1CC2CC23C1=CC(=O)c1[nH]cc(C)c13 (stereo unspecified)	20	0.9	0	45	3	–	–	–	–	–
Cc1c[nH]c2c1C13CC1CN(C(=O)c1cc4cc(NC(N)=O)ccc4[nH]1)C3=CC2=O (stereo unspecified)	0.6	0.89	0.047	65	0.06	–	1e-05	–	–	–
Cc1c[nH]c2c1C13CC1CN(C(=O)c1ccccc1)C3=CC2=O (stereo unspecified)	3	0.63	< 0.001	71	12	–	9e-06	–	–	–
Cc1c[nH]c2c1C13CC1CN(C(=O)c1cc4ccccc4o1)C3=CC2=O (stereo unspecified)	0.04	–	0.006	–	–	–	1.1e-05	110	0.25	–
Cc1c[nH]c2c1C13CC1CN(C(=O)c1ccc4ccccc4n1)C3=CC2=O (stereo unspecified)	10	0.5	0.001	142	6	–	1.2e-05	–	–	–
Cc1c[nH]c2c1C13CC1CN(C(=O)c1cc4ccccc4[nH]1)C3=CC2=O (stereo unspecified)	0.2	0.45	0.036	90	0.4	–	1e-05	–	–	–
Cc1c[nH]c2c1C13CC1CN(C(=O)OC(C)(C)C)C3=CC2=O (stereo unspecified)	300	0.35	0	–	–	–	5e-06	–	–	–
Cc1c[nH]c2c1C13CC1CN(C(=O)c1cc4cc(NC(=O)c5cc6ccccc6[nH]5)ccc4[nH]1)C3=CC2=O (stereo unspecified)	0.01	0.3	0.07	159	0.05	–	–	–	–	–
COc1c(O)c2c(c3cc(C(=O)N4CCc5c4c(O)c(OC)c4[nH]c(C(=O)N6C[C@H]7C[C@@]78C6=CC(=O)c6[nH]cc(C)c68)cc54)[nH]c13)CCN2C(N)=O [(+)-CC-1065]	0.07	0.39	0.28	62	0.1	–	–	–	–	–
COc1c(O)ccc2cc(C(=O)N3CC4CC45C3=CC(=O)c3[nH]cc(C)c35)[nH]c12 (stereo unspecified)	0.1	0.63	0.037	55	0.05	–	1e-05	–	–	–
Cc1c[nH]c2c1C13CC1CN(C(=O)c1ccc4ccccc4c1)C3=CC2=O (stereo unspecified)	7	0.46	0	73	6	–	–	–	–	–
CCCCCC(=O)Nc1ccc2nc(C(=O)N3CC4CC45C3=CC(=O)c3[nH]cc(C)c35)ccc2c1 (stereo unspecified)	100	0.15	–	127	21	–	–	–	–	–
Cc1c[nH]c2c1C13CC1CN=C3C=C2O (stereo unspecified)	900	0.87	0	–	10	inactive	–	–	–	Stable
Cc1c[nH]c2c1C13CC1CN(S(C)(=O)=O)C3=CC2=O (stereo unspecified)	100	0.82	0	60	25	–	3e-06	–	–	–
Cc1c[nH]c2c1C13CC1CN(C(=O)c1ccc(NC(=O)c4ccccc4)cc1)C3=CC2=O (stereo unspecified)	0.5	0.42	0.011	83	0.5	–	–	–	–	–
Cc1c[nH]c2c1C13CC1CN(C(=O)c1cc4cc(NC(=O)c5ccccc5)ccc4[nH]1)C3=CC2=O (stereo unspecified)	0.07	0.43	0.036	82	0.05	–	–	–	–	–
Cc1c[nH]c2c1C13CC1CN(C(=O)c1cc4cc(NC(=O)c5cc6ccccc6o5)ccc4[nH]1)C3=CC2=O (stereo unspecified)	0.02	0.3	0.05	170	0.05	–	1e-05	–	–	–
Cc1c[nH]c2c1C13CC1CN(C(=O)c1cc4ccccc4s1)C3=CC2=O (stereo unspecified)	0.3	0.41	0.007	100	0.8	–	1.1e-05	–	–	–
Cc1c[nH]c2c1C13CC1CN(C(=O)c1ccccn1)C3=CC2=O (stereo unspecified)	10	0.76	0	69	15	–	1.2e-05	–	–	–
Cc1c[nH]c2c1C13CC1CN(C(=O)c1cc4cc(NC(=O)c5cc6cc(NC(N)=O)ccc6[nH]5)ccc4[nH]1)C3=CC2=O (stereo unspecified)	0.3	–	0.075	121	0.1	–	–	–	–	–
